Laboratory results published in ChEMBL document CHEMBL5131379 (J Med Chem, 2021).
Blank lines part the entries; values can stand above or below the compound they belong to. Active and inactive are the calls of the source. The calls are words filed in the database; no cut-off is given here.

Experiments:
[1] = in vitro; settings: human, MRC9 cells
[2] = test system: MV4-11; assay: Induction of apoptosis in human MV4-11 cells assessed as early apoptotic cells at 0.5 uM measured after 18 hrs by Annexin V-FITC/propidium iodide staining based FACS flow cytometry (reference value: 2.23%); type: functional
[3] = test system: MV4-11; assay: Induction of apoptosis in human MV4-11 cells assessed as late apoptotic cells at 4 uM measured after 18 hrs by Annexin V-FITC/propidium iodide staining based FACS flow cytometry (reference value: 7.49%); type: functional
[4] = test system: MV4-11; assay: Induction of apoptosis in human MV4-11 cells assessed as late apoptotic cells at 2 uM measured after 18 hrs by Annexin V-FITC/propidium iodide staining based FACS flow cytometry (reference value: 7.49%); type: functional
[5] = test system: MV4-11; assay: Induction of apoptosis in human MV4-11 cells assessed as early apoptotic cells at 2 uM measured after 18 hrs by Annexin V-FITC/propidium iodide staining based FACS flow cytometry (reference value: 2.23%); type: functional
[6] = test system: MV4-11; assay: Induction of apoptosis in human MV4-11 cells assessed as viable cells at 4 uM measured after 18 hrs by Annexin V-FITC/propidium iodide staining based FACS flow cytometry (reference value: 83.23%); type: functional; settings: read-out: Activity
[7] = test system: MV4-11; assay: Induction of apoptosis in human MV4-11 cells at 0.5 uM assessed as increase in cleaved caspase-3 level measured after 6 hrs by Western blot analysis; type: functional, cell-based
Summary of the method: (§1)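 Protein was measured by BCA and run on a 4–20% SDS gel, then transferred to nitrocellulose and blocked in 5% milk. Primary antibodies were incubated overnight at 4 °C, with HSC70 as loading control. HRP secondaries were used with ECL detection.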

[8] = target: T1, Protein deacetylase HDAC6 (Homo sapiens) (UniProt Q9UBN7); assay: Inhibition of HDAC6 in human HeLa cells assessed as increase in acetylated alpha tubulin level incubated for 6 hrs by immunofluorescent assay; type: cell-based
T1 sequence (whole entry): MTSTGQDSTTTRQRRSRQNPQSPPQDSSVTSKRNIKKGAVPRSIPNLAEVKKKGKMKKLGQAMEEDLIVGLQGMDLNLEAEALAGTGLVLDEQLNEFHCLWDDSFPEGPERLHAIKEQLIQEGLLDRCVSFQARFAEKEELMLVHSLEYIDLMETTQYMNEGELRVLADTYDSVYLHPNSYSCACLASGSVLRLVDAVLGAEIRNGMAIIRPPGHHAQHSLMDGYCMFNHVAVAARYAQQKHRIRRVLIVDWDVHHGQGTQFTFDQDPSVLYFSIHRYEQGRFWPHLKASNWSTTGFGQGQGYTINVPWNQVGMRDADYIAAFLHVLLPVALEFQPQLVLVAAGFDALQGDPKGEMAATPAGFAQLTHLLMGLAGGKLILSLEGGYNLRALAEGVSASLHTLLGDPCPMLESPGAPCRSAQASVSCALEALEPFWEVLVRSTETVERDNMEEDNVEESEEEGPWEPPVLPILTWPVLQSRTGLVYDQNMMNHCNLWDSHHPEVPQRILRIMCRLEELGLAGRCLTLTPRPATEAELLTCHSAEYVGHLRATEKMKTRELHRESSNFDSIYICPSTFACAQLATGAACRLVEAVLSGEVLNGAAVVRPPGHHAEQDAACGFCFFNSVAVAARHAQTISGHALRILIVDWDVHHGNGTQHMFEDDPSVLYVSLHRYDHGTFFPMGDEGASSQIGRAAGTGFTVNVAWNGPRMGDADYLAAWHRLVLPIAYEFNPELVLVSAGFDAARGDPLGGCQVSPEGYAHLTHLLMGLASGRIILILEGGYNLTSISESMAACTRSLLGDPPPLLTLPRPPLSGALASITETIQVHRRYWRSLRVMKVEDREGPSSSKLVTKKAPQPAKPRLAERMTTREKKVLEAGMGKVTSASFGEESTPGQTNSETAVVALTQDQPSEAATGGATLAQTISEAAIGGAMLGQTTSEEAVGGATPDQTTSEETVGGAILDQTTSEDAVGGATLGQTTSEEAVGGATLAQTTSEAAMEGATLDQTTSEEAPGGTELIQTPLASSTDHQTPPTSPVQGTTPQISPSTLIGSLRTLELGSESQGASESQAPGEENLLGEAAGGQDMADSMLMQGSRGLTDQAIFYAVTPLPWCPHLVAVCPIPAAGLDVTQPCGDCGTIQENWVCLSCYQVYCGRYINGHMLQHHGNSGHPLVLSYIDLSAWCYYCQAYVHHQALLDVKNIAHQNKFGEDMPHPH
Summary of the method: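 HeLa cells (DMEM, 10% FBS, 37 °C, 5% CO2) seeded subconfluent; inhibitor added after 24 h, increasing doses for 6 h. Fixed in 4% formaldehyde, permeabilised with 1% Triton X-100, blocked in 5% BSA. Stained for acetylated α-tubulin and acetylated histone H3 (Lys18), DAPI counterstain. Intensity from imaging, n = 3, two-way ANOVA with Tukey test.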

[9] = test system: MV4-11; assay: Induction of apoptosis in human MV4-11 cells assessed as viable cells at 0.25 uM measured after 18 hrs by Annexin V-FITC/propidium iodide staining based FACS flow cytometry (reference value: 83.23%); type: functional; settings: read-out: Activity
[10] = test system: MV4-11; assay: Induction of apoptosis in human MV4-11 cells at 0.5 uM assessed as increase in cleaved caspase-3 level measured after 6 hrs by Western blot analysis
[11] = test system: MV4-11; assay: Induction of apoptosis in human MV4-11 cells assessed as viable cells at 2 uM measured after 18 hrs by Annexin V-FITC/propidium iodide staining based FACS flow cytometry (reference value: 83.23%); type: functional; settings: read-out: Activity
[12] = test system: MV4-11; assay: Induction of apoptosis in human MV4-11 cells assessed as early apoptotic cells at 4 uM measured after 18 hrs by Annexin V-FITC/propidium iodide staining based FACS flow cytometry (reference value: 2.23%); type: functional
[13] = test system: MV4-11; assay: Induction of apoptosis in human MV4-11 cells at 0.5 uM assessed as increase in cleaved PARP-1 level measured after 6 hrs by Western blot analysis; type: functional, cell-based
Summary of the method: as §1

[14] = target: T1, Protein deacetylase HDAC6 (Homo sapiens); assay: Inhibition of HDAC6 in human MV4-11 cells assessed as increase in acetylated alpha-tubulin incubated for 6 hrs by Western blot analysis; type: cell-based
Summary of the method: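 Protein quantified by BCA, run on 4–20% SDS gel, blotted to nitrocellulose. Probed overnight at 4 °C for acetylated α-tubulin and acetylated H3 (Lys18), HSC70 as loading control. HRP secondaries, ECL detection.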

[15] = test system: MV4-11; assay: Induction of apoptosis in human MV4-11 cells assessed as late apoptotic cells at 0.25 uM measured after 18 hrs by Annexin V-FITC/propidium iodide staining based FACS flow cytometry (reference value: 7.49%); type: functional
[16] = test system: MV4-11; assay: Induction of apoptosis in human MV4-11 cells assessed as late apoptotic cells at 0.5 uM measured after 18 hrs by Annexin V-FITC/propidium iodide staining based FACS flow cytometry (reference value: 7.49%); type: functional
[17] = test system: MV4-11; assay: Induction of apoptosis in human MV4-11 cells assessed as early apoptotic cells at 1 uM measured after 18 hrs by Annexin V-FITC/propidium iodide staining based FACS flow cytometry (reference value: 2.23%); type: functional
[18] = test system: MV4-11; assay: Induction of apoptosis in human MV4-11 cells assessed as viable cells at 0.5 uM measured after 18 hrs by Annexin V-FITC/propidium iodide staining based FACS flow cytometry (reference value: 83.23%); type: functional; settings: read-out: Activity
[19] = target: T1, Protein deacetylase HDAC6 (Homo sapiens); assay: Binding affinity to HDAC6 (unknown origin) assessed as residence time
[20] = test system: MV4-11; assay: Induction of apoptosis in human MV4-11 cells assessed as early apoptotic cells at 0.25 uM measured after 18 hrs by Annexin V-FITC/propidium iodide staining based FACS flow cytometry (reference value: 2.23%); type: functional
[21] = test system: MV4-11; assay: Induction of apoptosis in human MV4-11 cells assessed as late apoptotic cells at 1 uM measured after 18 hrs by Annexin V-FITC/propidium iodide staining based FACS flow cytometry (reference value: 7.49%); type: functional
[22] = Cytotoxicity against human MRC9 cells assessed as reduction in cell growth incubated for 72 hrs by Cell titer-blue assay; type: toxicity, cell-based
[23] = target: Histone deacetylase 1 (Homo sapiens) (UniProt Q13547); assay: Inhibition of HDAC1 in human MV4-11 cells assessed as acetylation of histone H3 incubated for 6 hrs by Western blot analysis; type: cell-based
Chain of Histone deacetylase 1 (Homo sapiens) (Q13547 whole entry): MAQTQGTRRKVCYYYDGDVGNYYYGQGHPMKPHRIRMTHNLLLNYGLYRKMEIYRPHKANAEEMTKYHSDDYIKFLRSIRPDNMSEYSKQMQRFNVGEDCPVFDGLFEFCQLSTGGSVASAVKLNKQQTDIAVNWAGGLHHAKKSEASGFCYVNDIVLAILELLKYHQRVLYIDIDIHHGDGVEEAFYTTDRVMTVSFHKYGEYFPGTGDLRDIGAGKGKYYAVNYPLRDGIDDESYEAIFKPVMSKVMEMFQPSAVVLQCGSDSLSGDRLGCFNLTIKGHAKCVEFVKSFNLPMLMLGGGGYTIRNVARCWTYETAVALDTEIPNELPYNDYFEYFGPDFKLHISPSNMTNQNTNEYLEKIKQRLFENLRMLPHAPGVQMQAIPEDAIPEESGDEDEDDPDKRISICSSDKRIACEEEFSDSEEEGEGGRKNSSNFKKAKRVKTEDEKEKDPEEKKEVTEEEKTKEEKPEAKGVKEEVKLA
Summary of the method: as §1

Compound: O=C(NO)c1ccc(CN(C2CC2)S(=O)(=O)c2c(F)c(F)c(F)c(F)c2F)cc1
IC50 at 72 h [1]: > 20 µM

Compound: O=C(CCCCCCNC(=O)c1cnc(N(c2ccccc2)c2ccccc2)nc1)NO [RICOLINOSTAT]
IC50 at 72 h [1]: > 20 µM

Compound: CC(C)N(Cc1ccc(C(=O)NO)cc1)S(=O)(=O)c1c(F)c(F)c(F)c(F)c1F
IC50 at 72 h [1]: > 10 µM

Compound: O=C(NO)c1ccc(CNC(=O)c2c(F)c(F)c(F)c(F)c2F)cc1
IC50 at 72 h [1]: > 50 µM

Compound: O=C(NO)c1ccc(CNS(=O)(=O)c2c(F)c(F)c(F)c(F)c2F)cc1
IC50 at 72 h [1]: > 25 µM

Compound: O=C(CCCCCCNC(=O)c1cnc(N(c2ccccc2)c2ccccc2Cl)nc1)NO [CITARINOSTAT]
IC50 at 72 h [22]: > 30 µM | IC50 at 72 h [1]: > 30 µM | inhibition [14]: Active | inhibition [23]: Active

Compound: O=C(NO)c1cccc(CN(C2CC2)S(=O)(=O)c2c(F)c(F)c(F)c(F)c2F)c1
IC50 at 72 h [1]: > 50 µM

Compound: CN(Cc1ccc(C(=O)NO)cc1)S(=O)(=O)c1c(F)c(F)c(F)c(F)c1F
IC50 at 72 h [1]: > 30 µM

The next lines start with results.

IC50 at 72 h [1]: > 25 µM
Compound: O=C(NO)c1ccc(CN(C2CC2)S(=O)(=O)c2cc(F)c(F)c(F)c2)cc1

IC50 at 72 h [1]: > 50 µM
Compound: O=C(NO)c1ccc(CN(C2CC2)S(=O)(=O)c2c(F)c(Cl)c(F)c(Cl)c2F)cc1

IC50 at 72 h [1]: > 15 µM
Compound: O=C(NO)c1ccc(CN(C2CC2)S(=O)(=O)c2c(F)c(F)cc(F)c2F)cc1

IC50 at 72 h [1]: > 20 µM
Compound: O=C(NO)c1ccc(CN(C2CC2)S(=O)(=O)c2c(F)cc(F)c(Cl)c2F)cc1

inhibition [8]: Active | IC50 at 72 h [1]: > 20 µM | inhibition [14]: Active | TIME [19]: 0.386 h
Compound: O=C(NO)c1ccc(CN(C2CC2)S(=O)(=O)c2cc(F)c(F)c(F)c2F)cc1
Activity [2]: 15.26% | Activity [3]: 19.18% | Activity [4]: 19.6% | Activity [5]: 24.39% | viability at 4 µM [6]: 7.61% | Activity [7]: Active | viability at 0.25 µM [9]: 70.6% | Activity [10]: Active | viability at 2 µM [11]: 8.34% | Activity [12]: 24.37% | Activity [13]: Active | Activity [15]: 13.93% | Activity [16]: 17.58% | Activity [17]: 18.12% | viability at 0.5 µM [18]: 49.5% | Activity [20]: 6.73% | Activity [21]: 22.3%

IC50 at 72 h [1]: > 50 µM
Compound: O=C(NO)c1ccc(CN(C2CC2)S(=O)(=O)c2ccc(F)cc2)cc1

IC50 at 72 h [1]: > 20 µM
Compound: O=C(NO)c1ccc(CN(C2CC2)S(=O)(=O)c2c(F)cc(F)cc2F)cc1

IC50 at 72 h [1]: > 30 µM
Compound: O=C(NO)c1ccc(CN(C2CC2)S(=O)(=O)c2c(F)c(F)c(Cl)c(F)c2F)cc1
